# From PubChem
# NALP3 yeast inh: inhibitors of NALP3 inflammasome in yeast; Yeast reconstituted NLRP3/ASC/caspase-1, beta-gal luminescence, 24 h; inhibition, % at 10 µM; hit rate 0.39% among 330,000; AID 2825;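 active means inhibition of 50% or more; inactive means inhibition below 50%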;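 further: plate controls were induced DMSO wells for no effect and uninduced yeast grown without galactose for full effect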
# NALP1 inh: NALP1 inhibition; inhibition, % at 10 µM; S. cerevisiae NALP1/ASC/caspase-1 growth, X-gal OD620, 72 h; hit rate 0.61% among 280,000; in the data active means inhibition mostly above about 24%, no sharp cut-off; inactive means mostly below about 32%
# PolyA inh: yeast polyadenylation inhibition. activity score, % at 12 µM. AID 1875. S. cerevisiae SKY197-pL101 polyadenylation reporter, beta-gal luminescence; efflux-impaired pdr1/pdr3 knockout yeast; score 100 = 6 SD above DMSO. hit rate 0.02% among 300,000;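 active means lowest replicate activity score at least 50, where 100 means six control SD above control mean; inconclusive means lowest score under 50 but half or more replicates reach 50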;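 further: yeast exposed to compound for 9 h at 30 °C; higher score means more reporter readthrough which indicates perturbed polyadenylation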
# IMP-1 inhibitor: blocks Pseudomonas aeruginosa IMP-1 metallo-beta-lactamase | purified IMP-1, nitrocefin hydrolysis, epi-absorbance fluorescence | hit rate 0.45% among 290,000 | inhibition, % at 5.6 µM;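 active means inhibition above the mean plus 3 SD of all compounds in the same screening run, cut at about 4.5% in these data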;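 further: 0% = IMP-1 with DMSO and 100% = DMSO wells lacking enzyme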
#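 Test system: recombinant IMP-1 enzyme, purified / Medium: HEPES buffer pH 7.1 with ZnSO4 and Brij 35 / Doses: single dose, 5.6 µM / Times: 25 °C, 15 min preincubation, 25 min reaction / Detection: Epi-absorbance via hydrolysed-nitrocefin quenching of white-plate fluorescence, 480/530 nm, EDTA stop / Evaluation: percent inhibition from optical density relative to buffer-blank wells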
# VIM-2 inhibitor: blocks Pseudomonas aeruginosa VIM-2 metallo-beta-lactamase; hit rate 0.89% among 290,000; inhibition, % at 5.6 µM; purified VIM-2, nitrocefin hydrolysis, epi-absorbance fluorescence;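 active means inhibition above the mean of all tested compounds plus 3 SD, cutoff set per screening run, cut at about 7.5% in these data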;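 further: red hydrolysis product quenches plate fluorescence so inhibitors raise well fluorescence; 0% = enzyme with DMSO and 100% = DMSO without enzyme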
# SUMO Mot1 rescue: blocks SUMOylation pathway, rescuing yeast Mot1-301 growth; S. cerevisiae Mot1-301 growth rescue, ATP luminescence, 38.5C; percent above DMSO median, 100 means doubled; growth rescue, % at 18.8 µM; hit rate 1% among 320,000; AID 2716;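 active means every valid replicate shows activation above 250% relative to neutral control wells; inactive means the rest, any valid replicate at or below 250%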;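 further: OY570 slx delta 5 strain wells were the positive control but not used for scaling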
# * hit, by the source's call; ? = inconclusive; / = not tested or not shown; + = active, no number. The list is not random: actives were taken first. Their share in the collection is about 2.9%.
SMILES,NALP3 yeast inh,NALP1 inh,PolyA inh,IMP-1 inhibitor,VIM-2 inhibitor,SUMO Mot1 rescue
NC(=S)N=Nc1c(O)n(CCCl)c2ccccc12,14,16,-6,-4,-4,-32
O=C(CSc1nnc(NC(=O)c2ccc3c(c2)OCO3)s1)NCc1ccco1,-3,-13,/,-4,1,-18
O=C(CN(Cc1cccs1)C(=O)CN1C(=O)COc2ccccc21)NCc1ccco1,12,-6,-3,5.4*,0,1
Clc1nssc1=Nc1ccc(Br)cc1,/,9,-1,-4,-2,/
Cc1ccc(CNC(=O)CCS(=O)(=O)c2ccc(Br)s2)o1,0,14,8,-2,-3,11
CC(C)(C)N=Cc1c(O)ccc2oc3c(c12)CCCC3,9,12,8,19*,4,-4
CCn1cnc2c(cnn2-c2ccccc2)c1=O,19,36*,-5,-1,2,-9
Cc1ccccc1C(=O)Oc1ccccc1N1C(=O)C2CC=CCC2C1=O (stereo not drawn),1,11,-13,-1,0,89
CCCOc1ccc(N2C(=O)CC(N3CCC(c4nncn4CC)CC3)C2=O)cc1 (stereo not drawn),2,9,-1,-3,-4,307*
OC(COc1ccc2ccccc2c1)CN1CCN(c2ccc(F)cc2)CC1 (stereo not drawn),43,44*,7,0,-2,10
CCn1c2ccccc2c2nc3ccccc3nc21,-26,7,-37,2,9.9*,-12
COc1cccc(OC)c1C(=O)OCC(=O)NC(=O)NCc1ccccc1,3,4,-3,-4,-2,321
CCN1CCN(C(=O)C2=C(C(=O)O)CCCC2)CC1,7,17,-6,13*,6,9
O=C(CSc1nnc(CNC(=O)c2ccco2)o1)Nc1ccccc1,3,3,13,-3,-3,251
COc1ccc(CCN2C(=O)CC(NNC(=O)c3ccc(F)cc3)C2=O)cc1OC (stereo not drawn),-2,24,-6,1,0,9
CCOC(=O)c1oc2ccc(Br)cc2c1NC(=O)CN1CCN(C)CC1,44,23,/,4,9.8*,20
O=C(CN1C(=O)NC2(CCOc3ccccc32)C1=O)N1CCCCC1 (stereo not drawn),14,/,/,/,/,0
O=C1C(NS(=O)(=O)c2ccc(Cl)cc2)=C(N2CCCCC2)C(=O)c2ccccc21,13,36,-6,0,9.3*,-12
CCONc1ncnc2nonc12,4,26,16,-3,-5,-4
Cc1oc2c(cc(NS(=O)(=O)c3ccc(F)cc3)c3ccccc32)c1C(=O)O,12,1,-3,5.8*,-3,-6
COC(=O)[C@H](Cc1ccccc1)NC(=O)NCCc1ccccc1F,6,10,-18,-1,-1,11
COc1ccc(N2CCN(S(=O)(=O)c3cc4c(cc3C)NC(=O)CO4)CC2)cc1,-4,12,-6,-2,-3,-1
O=C(Cc1cccs1)Nc1cccc(-c2nc3cc4ccccc4cc3[nH]2)c1,/,23,-41,-3,-2,811*
COc1ccccc1NC(=O)N1CCN(S(C)(=O)=O)CC1,-4,12,18,-3,0,-17
C=CCc1ccc(OC)c(OC)c1,16,-13,0,0,-3,864*
SMILES,NALP3 yeast inh,NALP1 inh,PolyA inh,IMP-1 inhibitor,VIM-2 inhibitor,SUMO Mot1 rescue
CCc1ccc(NC(=O)CSc2nnc(C)c(=O)n2N)cc1,4,9,-9,-1,3,6
CCn1cc(C(=O)NCCN(C)C)c(=O)c2cc(F)c(N3CCN(C)CC3)cc21,/,16,-5,-2,12*,-3
CCN(CC(=O)NCc1cccs1)C(=O)c1ccc(-c2ccc(F)cc2)o1,9,/,/,/,/,5
COc1ccc(OC)c(N2CC(O)(c3cccs3)[N+]3=C2SCCC3)c1 (stereo not drawn),-11,-3,18,-1,8.2*,/
O=C(c1ccccn1)N1N=C2/C(=C/c3ccccc3)CCCC2C1c1ccccc1 (stereo not drawn),8,18,8,-1,3,400*
CCOC(=O)CC(=O)CSc1nc(-c2cccnc2)ccc1C#N,-2,25,-3,5.3*,0,-15
COc1ccc(CCNC(=O)c2cc3c(=O)n4cccc(C)c4nc3n(CCCN3CCOCC3)c2=N)cc1,7,5,4,-3,7.8*,13
N#Cc1cc2c(cc1NC(=O)CCn1cnnn1)OCO2,7,36*,12,1,-1,-17
CCN(CC)c1ccc(NC(=O)COC(=O)c2cccs2)cc1,46,36*,10,-8,-2,-9
CSc1nc(C(=O)N2CCCC(Nc3ccc(C)c(C)c3)C2)cs1 (stereo not drawn),32,13,-18,-3,0,-24
CC(=O)/C=C(\C)Nc1ccccc1O,21,43*,-14,-3,-1,-10
COc1ccc(NC(=O)COCC(=O)Nc2ccc(C)cc2)cc1,18,-26,17,-3,-1,-9
CCC(C)c1ccccc1N1CC(C(=O)Nc2ccc(N3CCOCC3)cc2)CC1=O (stereo not drawn),-7,/,/,/,/,-10
CCC1(c2ccccc2)NC(=O)N(CC(=O)NC2(C#N)CCCCC2)C1=O (stereo not drawn),5,/,12,/,/,-10
CCN(CC)CCCNc1nc2cc(OC)c(OC)cc2c2nc(-c3ccccc3)nn12,22,5,-13,-4,4,33
Cc1ccc(S(=O)(=O)NC(=O)Nc2ccc(OC(F)F)cc2)cc1,9,36*,10,-2,-2,-11
CN1CCN(C(=O)c2cccc(NS(=O)(=O)c3ccc(Br)cc3)c2)CC1,3,/,/,/,/,7
Cc1c(N(C(=O)c2ccccn2)C2(C(=O)NC3CCCC3)CCCCC2)c(=O)n(-c2ccccc2)n1C,5,3,-22,-2,2,92
COCCNC(=O)C(c1ccncc1)N(C(=O)c1sc(C)nc1C)c1cccc(C)c1 (stereo not drawn),11,3,2,-2,-4,+
CCOC(=O)c1ccc2[nH]c3ccccc3c2c1,5,4,-6,-1,0,12
CCCCCN(C(=O)CCC(=O)OCC(=O)N(C)Cc1ccc(C)cc1)c1c(N)n(CCCC)c(=O)[nH]c1=O,-3,16,3,-1,-1,12
CC(C)(C)OC(=O)n1cc(CCO)c2ccccc21,45,/,/,/,/,6
CN1CCN(CC(=O)Nc2c(C(=O)c3ccccc3)oc3ccccc23)CC1,22,0,5,-2,10*,4
COc1ccc2c(c1)c1nnc(SC)nc1n2C,40,0,96*,-2,2,36
COc1cc(NC(=O)C(=O)NCCN2CCNCC2)c(OC)cc1Cl,-3,-4,2,-2,10*,-9
CN(CC(=O)Nc1ccccc1C(F)(F)F)C(=O)c1ccc(-c2ccc(Cl)cc2)o1,29,/,-16,/,/,-9
